The source of these data is ChEMBL document CHEMBL4196020, “Original antileishmanial hits: Variations around amidoximes” (Eur J Med Chem, 2018).

Each structure is given as a SMILES string.

Test system in the first series: not listed separately
Description: Selectivity index, ratio of CC50 for cytotoxicity against Balb/c mouse peritoneal macrophages to IC50 for antileishmanial activity against Leishmania amazonensis MHOM/BR/77/LTB0016 promastigotes. Format: toxicity. Particulars: read-out: Ratio CC50/IC50. Put shortly: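 SI calculated as macrophage CC50 divided by promastigote IC50. Both values come from 72 h assays: macrophages in RPMI at 37 °C and promastigotes in Schneider's medium at 26 °C with resazurin read-out.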
On to `CC1(Cc2ccc(-c3ccccc3)c(F)c2)CC(S(=O)(=O)c2ccc(F)cc2)=C(c2ccc(/C(N)=N/O)cc2)O1` (stereo unspecified), for which the selectivity ratio stood at 2.
Still for that read-out and setting: for `CC1(Cc2cc(C(F)(F)F)cc(C(F)(F)F)c2)CC(S(=O)(=O)c2ccc(F)cc2)=C(c2ccc(/C(N)=N/O)cc2)O1` (stereo unspecified) the value was 8.
Consider `Cc1ccccc1CC1(C)CC(S(=O)(=O)c2ccc(F)cc2)=C(c2ccc(/C(N)=N/O)cc2)O1` (stereo unspecified), for which the selectivity ratio is 37.
The same measure, in the same setting: for `CC1(Cc2cccc(C(F)(F)F)c2)CC(S(=O)(=O)c2ccc(F)cc2)=C(c2ccc(/C(N)=N/O)cc2)O1` (stereo unspecified) the value was 7.4.
Same read-out and setting: the value for `CC1(Cc2ccc([N+](=O)[O-])cc2)CC(S(=O)(=O)c2ccc(F)cc2)=C(c2ccc(/C(N)=N/O)cc2)O1` (stereo unspecified) was 5.8.
Still for that read-out and setting: the value for `Cc1cccc(CC2(C)CC(S(=O)(=O)c3ccc(F)cc3)=C(c3ccc(/C(N)=N/O)cc3)O2)c1` (stereo unspecified) was 19.9.
`CC1(Cc2ccc(C(F)(F)F)cc2)CC(S(=O)(=O)c2ccc(F)cc2)=C(c2ccc(/C(N)=N/O)cc2)O1` (stereo unspecified): the selectivity ratio was 12.6.
On the same count and under the same terms, the value for `CC1(C/C=C/c2ccc(C(F)(F)F)cc2)CC(S(=O)(=O)c2ccc(F)cc2)=C(c2ccc(/C(N)=N/O)cc2)O1` (stereo unspecified) was 2.6.

The test system of a further series is Leishmania amazonensis. Description: Antileishmanial activity against Leishmania amazonensis MHOM/BR/77/LTB0016 amastigotes infected in Balb/c mouse peritoneal macrophages after 72 hrs by hematological dye based light microscopic method. Format: functional, organism-based. The note with it: MHOM/BR/77/LTB0016, 72 h. The procedure, abridged: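 Resident BALB/c peritoneal macrophages plated at 1×10^6/mL in RPMI, 1 h at 37 °C in 5% CO2, non-adherent cells washed off. Infected with stationary-phase promastigotes at 3:1 parasite/macrophage for 4 h, free parasites washed off, compounds added for 72 h. Slides stained with hematological dye, infected cells and amastigotes counted in at least 100 macrophages per sample. IC50 by nonlinear regression. Three independent experiments.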
By IC50 is commonly meant the concentration at which inhibition is half-maximal. A higher IC50 goes with a need for much substance. For the compound `Cc1ccccc1CC1(C)CC(S(=O)(=O)c2ccc(F)cc2)=C(c2ccc(/C(N)=N/O)cc2)O1` (stereo unspecified), the IC50 is 7.2 µM. In other words, the single-digit micromolar range.
Still for that read-out and setting: the value for `Cc1cccc(CC2(C)CC(S(=O)(=O)c3ccc(F)cc3)=C(c3ccc(/C(N)=N/O)cc3)O2)c1` (stereo unspecified) was 6.7 µM; that for `CC1(Cc2ccc(C(F)(F)F)cc2)CC(S(=O)(=O)c2ccc(F)cc2)=C(c2ccc(/C(N)=N/O)cc2)O1` (stereo unspecified) was greater than 20 µM.

Test system in the next series: not listed separately
Description: Solubility of the compound in Schneider's insect medium supplemented with 10% HIFCS. Format: physicochemical.
Conditions: not given
For the compound `CC1(Cc2cccc(/C(N)=N/O)c2)CC(S(=O)(=O)c2ccc(F)cc2)=C(c2ccc(/C(N)=N/O)cc2)O1` (stereo unspecified), the solubility entry was “Insoluble”.
As to `CC1(Cc2ccc(CO)cc2)CC(S(=O)(=O)c2ccc(F)cc2)=C(c2ccc(/C(N)=N/O)cc2)O1` (stereo unspecified), the solubility entry is “Insoluble”.
On the same count and under the same terms, the value for `CC1(Cc2ccc(/C(N)=N/O)cc2)CC(S(=O)(=O)c2ccc(F)cc2)=C(c2ccc(/C(N)=N/O)cc2)O1` (stereo unspecified) was “Insoluble”.
Still for that read-out and setting: the value for `CC1(Cc2cccc(CO)c2)CC(S(=O)(=O)c2ccc(F)cc2)=C(c2ccc(/C(N)=N/O)cc2)O1` (stereo unspecified) was “Insoluble”.

Test system in another series: not listed separately
Description: Solubility of the compound in RPMI 1640 medium.
Conditions: not given
Format: physicochemical.
With `CC1(Cc2ccc(CO)cc2)CC(S(=O)(=O)c2ccc(F)cc2)=C(c2ccc(/C(N)=N/O)cc2)O1` (stereo unspecified), the solubility entry is listed as “Insoluble”.
Regarding `CC1(Cc2cccc(CO)c2)CC(S(=O)(=O)c2ccc(F)cc2)=C(c2ccc(/C(N)=N/O)cc2)O1` (stereo unspecified), the solubility result is “Insoluble”.

A further series deals with Leishmania amazonensis. Description: Antileishmanial activity against Leishmania amazonensis MHOM/BR/77/LTB0016 promastigotes after 72 hrs by resazurin dye based assay. Particulars: MHOM/BR/77/LTB0016, 72 h. Format: functional, organism-based. Put shortly:
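Promastigotes grown in Schneider's insect medium with 10% HIFCS, started at 1.0×10^6 cells/mL with or without a range of compound concentrations, 26 °C for 72 h. Viability read by resazurin. IC50 by logarithmic regression. Three independent experiments in triplicate, mean ± SD.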
`CC1(Cc2ccc(-c3ccccc3)c(F)c2)CC(S(=O)(=O)c2ccc(F)cc2)=C(c2ccc(/C(N)=N/O)cc2)O1` (stereo unspecified) gave a 50% inhibitory concentration (IC50) of 12.2 µM.
The same measure, in the same setting: for `CC1(Cc2cccc(/C(N)=N/O)c2)CC(S(=O)(=O)c2ccc(F)cc2)=C(c2ccc(/C(N)=N/O)cc2)O1` (stereo unspecified) the value was greater than 100 µM; for `CC1(Cc2ccc(CO)cc2)CC(S(=O)(=O)c2ccc(F)cc2)=C(c2ccc(/C(N)=N/O)cc2)O1` (stereo unspecified), greater than 100 µM.
On the same count and under the same terms, the value for `CC1(Cc2cc(C(F)(F)F)cc(C(F)(F)F)c2)CC(S(=O)(=O)c2ccc(F)cc2)=C(c2ccc(/C(N)=N/O)cc2)O1` (stereo unspecified) was 5.4 µM.
Same read-out and setting: the value for `Cc1ccccc1CC1(C)CC(S(=O)(=O)c2ccc(F)cc2)=C(c2ccc(/C(N)=N/O)cc2)O1` (stereo unspecified) was 2.1 µM; that for `CC1(Cc2cccc(C(F)(F)F)c2)CC(S(=O)(=O)c2ccc(F)cc2)=C(c2ccc(/C(N)=N/O)cc2)O1` (stereo unspecified) was 6.7 µM.
`CC1(Cc2ccc(/C(N)=N/O)cc2)CC(S(=O)(=O)c2ccc(F)cc2)=C(c2ccc(/C(N)=N/O)cc2)O1` (stereo unspecified) showed an IC50 greater than 100 µM.
On the same count and under the same terms, for `CC1(Cc2ccc([N+](=O)[O-])cc2)CC(S(=O)(=O)c2ccc(F)cc2)=C(c2ccc(/C(N)=N/O)cc2)O1` (stereo unspecified) the value was 16.7 µM; for `Cc1cccc(CC2(C)CC(S(=O)(=O)c3ccc(F)cc3)=C(c3ccc(/C(N)=N/O)cc3)O2)c1` (stereo unspecified), 5.6 µM.
The same measure, in the same setting: the value for `CC1(Cc2ccc(C(F)(F)F)cc2)CC(S(=O)(=O)c2ccc(F)cc2)=C(c2ccc(/C(N)=N/O)cc2)O1` (stereo unspecified) was 8.2 µM; that for `CC1(Cc2cccc(CO)c2)CC(S(=O)(=O)c2ccc(F)cc2)=C(c2ccc(/C(N)=N/O)cc2)O1` (stereo unspecified) was greater than 100 µM; that for `CC1(C/C=C/c2ccc(C(F)(F)F)cc2)CC(S(=O)(=O)c2ccc(F)cc2)=C(c2ccc(/C(N)=N/O)cc2)O1` (stereo unspecified) was 17.2 µM.

Test system in a further series: not listed separately
Briefly: Cytotoxicity against Balb/c mouse peritoneal macrophages assessed as reduction in cell viability after 72 hrs by resazurin assay. Format: cell-based, Peritoneal macrophage.
Conditions: not given
The procedure, abridged:
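Peritoneal cells collected by lavage in RPMI 1640 with 10% HIFCS, 2 mM L-glutamine, 1 mM pyruvate, streptomycin and penicillin. Adjusted to 1.0×10^6 cells/mL, plated in triplicate, 1 h at 37 °C in 5% CO2, non-adherent cells washed off. […] Three independent experiments, mean ± SD.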
By CC50 is commonly meant the concentration giving 50% cytotoxicity. Regarding `CC1(Cc2ccc(-c3ccccc3)c(F)c2)CC(S(=O)(=O)c2ccc(F)cc2)=C(c2ccc(/C(N)=N/O)cc2)O1` (stereo unspecified), the CC50 at 72 h was found to be 24.5 µM.
Still for that read-out and setting: the value for `CC1(Cc2cccc(/C(N)=N/O)c2)CC(S(=O)(=O)c2ccc(F)cc2)=C(c2ccc(/C(N)=N/O)cc2)O1` (stereo unspecified) was 50.2 µM.
Still for that read-out and setting: for `CC1(Cc2ccc(CO)cc2)CC(S(=O)(=O)c2ccc(F)cc2)=C(c2ccc(/C(N)=N/O)cc2)O1` (stereo unspecified) the value was greater than 100 µM.
The same measure, in the same setting: for `CC1(Cc2cc(C(F)(F)F)cc(C(F)(F)F)c2)CC(S(=O)(=O)c2ccc(F)cc2)=C(c2ccc(/C(N)=N/O)cc2)O1` (stereo unspecified) the value was 43.1 µM.
Take `Cc1ccccc1CC1(C)CC(S(=O)(=O)c2ccc(F)cc2)=C(c2ccc(/C(N)=N/O)cc2)O1` (stereo unspecified): the CC50 at 72 h is 77.6 µM.
Same read-out and setting: for `CC1(Cc2cccc(C(F)(F)F)c2)CC(S(=O)(=O)c2ccc(F)cc2)=C(c2ccc(/C(N)=N/O)cc2)O1` (stereo unspecified) the value was 49.8 µM.
The same measure, in the same setting: for `CC1(Cc2ccc(/C(N)=N/O)cc2)CC(S(=O)(=O)c2ccc(F)cc2)=C(c2ccc(/C(N)=N/O)cc2)O1` (stereo unspecified) the value was 42.2 µM.
Same read-out and setting: the value for `CC1(Cc2ccc([N+](=O)[O-])cc2)CC(S(=O)(=O)c2ccc(F)cc2)=C(c2ccc(/C(N)=N/O)cc2)O1` (stereo unspecified) was 97.4 µM; that for `Cc1cccc(CC2(C)CC(S(=O)(=O)c3ccc(F)cc3)=C(c3ccc(/C(N)=N/O)cc3)O2)c1` (stereo unspecified) was 112 µM.
With `CC1(Cc2ccc(C(F)(F)F)cc2)CC(S(=O)(=O)c2ccc(F)cc2)=C(c2ccc(/C(N)=N/O)cc2)O1` (stereo unspecified), the half-maximal cytotoxic concentration (CC50) at 72 h worked out at 103 µM.
As to `CC1(Cc2cccc(CO)c2)CC(S(=O)(=O)c2ccc(F)cc2)=C(c2ccc(/C(N)=N/O)cc2)O1` (stereo unspecified), the 50% cytotoxic concentration (CC50) at 72 h is greater than 100 µM.
`CC1(C/C=C/c2ccc(C(F)(F)F)cc2)CC(S(=O)(=O)c2ccc(F)cc2)=C(c2ccc(/C(N)=N/O)cc2)O1` (stereo unspecified): the CC50 at 72 h was found to be 43.9 µM.
